In ChEMBL document CHEMBL1123632, “Cardiotonic agents. 7. Inhibition of separated forms of cyclic nucleotide phosphodiesterase from guinea pig cardiac muscle by 4,5-dihydro-6-[4-(1H-imidazol-1-yl)phenyl]-3(2H)-pyridazinones and related compounds. Structure-activity relationships and correlation with in vivo positive inotropic …” (J Med Chem, 1987):
pIC50: −log10 of the molar value.

How the values were obtained:
PDE I (Cavia porcellus) [1] = assay: Inhibitory concentration against cAMP PDE I enzyme in guinea pig
Phosphodiesterase 3 [2] = target: T1, Phosphodiesterase 3 (Homo sapiens, UniProt Q14432+Q13370); assay: Inhibition of cAMP PDE III enzyme in guinea pig at 1E-4M concentration.; assay type: protein assay; conditions: Cavia porcellus; target entry is the homologue from another species
[3] = target: T2, cGMP-dependent 3',5'-cyclic phosphodiesterase (Homo sapiens, UniProt O00408); assay: Inhibition of cGMP PDE II enzyme in guinea pig at 1E-4M concentration; conditions: Cavia porcellus; target entry is the homologue from another species
[4] = Ratio of IC50 values for PDE III and PDE II.
PDE II (Cavia porcellus) = assay: Inhibition of cAMP PDE II enzyme in guinea pig at 1E-4M concentration.
Phosphodiesterase 3 [5] = target: T1, Phosphodiesterase 3; assay: Inhibitory concentration against cAMP PDE III enzyme in guinea pig; assay type: protein assay, Cavia porcellus; conditions: target entry is the homologue from another species
Phosphodiesterase 1 [6] = target: T3, Phosphodiesterase 1 (Homo sapiens, UniProt P54750+Q01064+Q14123); assay: Inhibition of cAMP PDE I enzyme in guinea pig at 1E-5M concentration; assay type: protein assay; conditions: Cavia porcellus; target entry is the homologue from another species
Canis familiaris = species: Canis familiaris; assay: Effective dose required to increase myocardial contractility in dog.; assay type: functional; conditions: Canis lupus familiaris, Myocardium
Outline: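 Anesthetized mongrel dogs (either sex): pentobarbital 35 mg/kg iv, then 5 mg kg⁻¹ h⁻¹ infusion. After 30-min control, compound in saline or dilute HCl/NaOH diluted with saline given iv over 1 min, cumulative half-log doses (typically four to six), 10–30 min apart.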

[7] = Ratio of IC50 values for PDE III and PDE I.
[8] = target: T2, cGMP-dependent 3',5'-cyclic phosphodiesterase; assay: Inhibition of cAMP PDE II enzyme in guinea pig at 1E-5M concentration; conditions: Cavia porcellus; target entry is the homologue from another species
[9] = target: T2, cGMP-dependent 3',5'-cyclic phosphodiesterase; assay: Inhibition of cGMP PDE II enzyme in guinea pig at 1E-5M concentration; conditions: Cavia porcellus; target entry is the homologue from another species
[10] = target: T2, cGMP-dependent 3',5'-cyclic phosphodiesterase; assay: Inhibition of PDE II enzyme in guinea pig; parameters: species or system Cavia porcellus; conditions: target entry is the homologue from another species
Phosphodiesterase 1 [11] = target: T3, Phosphodiesterase 1; assay: Inhibition of cGMP PDE I enzyme in guinea pig at 1E-4M concentration; assay type: protein assay; conditions: Cavia porcellus; target entry is the homologue from another species
Phosphodiesterase 3 [12] = target: T1, Phosphodiesterase 3; assay: Inhibition of cAMP PDE III enzyme in guinea pig at 1E-5M concentration; assay type: protein assay; conditions: Cavia porcellus; target entry is the homologue from another species
PDE I (Cavia porcellus) [13] = assay: Inhibitory concentration against cGMP PDE I enzyme in guinea pig
[14] = target: T2, cGMP-dependent 3',5'-cyclic phosphodiesterase; assay: Inhibitory concentration against cGMP PDE II enzyme in guinea pig; parameters: species or system Cavia porcellus; conditions: target entry is the homologue from another species
Phosphodiesterase 1 [15] = target: T3, Phosphodiesterase 1; assay: Inhibition of cAMP PDE I enzyme in guinea pig at 1E-4M concentration.; assay type: protein assay; conditions: Cavia porcellus; target entry is the homologue from another species
Phosphodiesterase 1 [16] = target: T3, Phosphodiesterase 1; assay: Inhibition of cGMP PDE I enzyme in guinea pig at 1E-5M concentration; assay type: protein assay; conditions: Cavia porcellus; target entry is the homologue from another species
[17] = target: T2, cGMP-dependent 3',5'-cyclic phosphodiesterase; assay: Inhibitory concentration against cAMP PDE II enzyme in guinea pig; parameters: species or system Cavia porcellus; conditions: target entry is the homologue from another species
[18] = target: T2, cGMP-dependent 3',5'-cyclic phosphodiesterase; assay: Inhibition of cGMP PDE II enzyme in guinea pig at 10e-4 M; conditions: Cavia porcellus, target entry is the homologue from another species

T2 sequence (O00408 whole entry): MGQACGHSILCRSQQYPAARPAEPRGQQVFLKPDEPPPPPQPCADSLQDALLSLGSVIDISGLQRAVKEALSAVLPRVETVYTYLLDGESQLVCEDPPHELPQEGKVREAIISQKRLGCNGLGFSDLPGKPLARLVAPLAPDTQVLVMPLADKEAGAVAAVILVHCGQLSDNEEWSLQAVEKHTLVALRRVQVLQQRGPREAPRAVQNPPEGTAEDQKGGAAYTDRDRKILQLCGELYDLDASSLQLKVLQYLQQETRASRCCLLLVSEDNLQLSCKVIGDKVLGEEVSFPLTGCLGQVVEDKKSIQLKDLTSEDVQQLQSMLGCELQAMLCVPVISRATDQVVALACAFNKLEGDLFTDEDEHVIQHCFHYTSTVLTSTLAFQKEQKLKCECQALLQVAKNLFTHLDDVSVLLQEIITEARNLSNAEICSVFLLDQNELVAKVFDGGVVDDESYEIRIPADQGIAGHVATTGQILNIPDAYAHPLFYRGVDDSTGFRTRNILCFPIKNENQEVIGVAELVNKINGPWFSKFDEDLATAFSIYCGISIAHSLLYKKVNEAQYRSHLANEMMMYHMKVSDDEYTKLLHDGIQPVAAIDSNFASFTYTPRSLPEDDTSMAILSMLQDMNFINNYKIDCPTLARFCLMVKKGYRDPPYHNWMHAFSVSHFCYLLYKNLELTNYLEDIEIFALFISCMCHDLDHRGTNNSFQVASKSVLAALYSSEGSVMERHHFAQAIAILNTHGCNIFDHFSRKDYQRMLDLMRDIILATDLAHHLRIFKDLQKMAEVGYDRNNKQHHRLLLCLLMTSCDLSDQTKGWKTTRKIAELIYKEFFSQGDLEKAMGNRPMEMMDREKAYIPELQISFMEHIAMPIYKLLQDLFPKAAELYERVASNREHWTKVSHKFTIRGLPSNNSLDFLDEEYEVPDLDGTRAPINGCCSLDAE

| IC50 (PDE I (Cavia porcellus) [1]) | inhibition (Phosphodiesterase 3 [2]) | inhibition [3] | Ratio [4] | inhibition (PDE II (Cavia porcellus)) | IC50 (Phosphodiesterase 3 [5]) | inhibition (Phosphodiesterase 1 [6]) | Ratio [7] | inhibition [8] | inhibition [9] | pIC50 [10] | inhibition (Phosphodiesterase 1 [11]) | inhibition (Phosphodiesterase 3 [12]) | IC50 (PDE I (Cavia porcellus) [13]) | pIC50 [14] | inhibition (Phosphodiesterase 1 [15]) | inhibition (Phosphodiesterase 1 [16]) | pIC50 [17] | inhibition [18] | Compound | ED50 (Canis familiaris) |
| --- | --- | --- | --- | --- | --- | --- | --- | --- | --- | --- | --- | --- | --- | --- | --- | --- | --- | --- | --- | --- |
| > 500 µM | 64% | 51% | 200 | 44% | 22 µM | 6% | < 44 | 13% | 10% | 3.96 | 28% | 41% | > 500 µM | 4.06 | 20% | 7% |  |  | Nc1cc(-c2ccc(-n3ccnc3)cc2)nnc1O | 0.3 mg/kg |
| 790 µM | 64% |  | 5.4 | 19% | 2.3 µM | 1% | 2.9 | 8% | 4% |  | 18% | 57% | 530 µM | 3.42 | 16% | 0% | 3.38 | 22% | Cc1nccn1-c1ccc(C2=NNC(=O)CC2)cc1 | 0.3 mg/kg |
